# In paper PMC3984342 (mAbs, 2013):
# Like-named read-outs stand apart in the source and are kept apart here.
# Key:
# [1] = METH alone, no antibody; ref Riviere et al.[21]; cited from earlier work
# [2] = Prediction of human elimination half-life from rat values; set-up: species or system humans; settings: extrapolated from rat: human ClT about one-third of rat, similar Vdss
# [3] = Ch-mAb7F9 pharmacokinetics in rats; type: in vivo, Male, Sprague Dawley rats; settings: for ClT / Vdss / t1/2λz: rat
# Summary of the method: (§1)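 Male Sprague Dawley rats (n = 12/group), housed individually, got a single IV antibody dose via tail vein over about 2 min. The dose was ultracentrifuged (~100,000 g, 1 h, 5 °C) and diluted in PBS (15 mM sodium phosphate, 150 mM NaCl). METH 1 mg/kg (in 0.9% NaCl) or saline was given SC 24 h later. Six tail-vein samples were drawn over 3 wk. Non-compartmental sparse-sampling analysis used mean concentration per time point: ClT = D/AUC, Vdss = D·AUMC/AUC², […].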
# [4] = Modified radioimmunoassay; type: binding; settings: modified RIA, [3H]-METH tracer, complete inhibition curve
# [5] = type: in vivo, Male, Sprague Dawley rats; settings: rats, single antibody dose, throughout the study
# Summary of the method: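 Body weights and general health observations were recorded for each rat throughout the 3-week study after the single IV antibody dose and 24-h SC challenge. Body weight and hematocrit are given as mean ± standard deviation.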
# [6] = Preliminary surface plasmon resonance study of on-off rates; type: binding; settings: data not shown
# [7] = Isothermal titration calorimetry; type: binding
# Summary of the method: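 For isothermal titration calorimetry, 86 μM METH was titrated into 5 μM antibody at 307 rpm. Each run had 28 injections of 10 μL, spaced 200 s, at 37 °C in PBS pH 6.5. A one-site model gave N, ΔH, ΔS and the association constant (the reciprocal of KD). Activity was derived from N and molecular weights, with 2.07 μg METH/mg mAb taken as 100% active.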
# [8] = GLP in vivo rat toxicology study
# [9] = GLP human tissue cross-reactivity study; settings: human tissues, results not shown
# [10] = METH pharmacokinetics in rats after anti-METH mAb treatment; type: in vivo, Male, Sprague Dawley rats; settings: rat
# Summary of the method: as §1
# [11] = ch-mAb7F9 15 mg/kg IV, saline challenge
# [12] = ch-mAb7F9 15 mg/kg IV, with METH 1 mg/kg SC 24 h later
# [13] = ch-mAb7F9 150 mg/kg IV, saline challenge
# [14] = ch-mAb7F9 150 mg/kg IV, with METH 1 mg/kg SC 24 h later
molecule,measurement,setting,value
(+)-methamphetamine,METH ClT,[1],181400 mL/day/kg
same,METH Vdss,[1],9 L/kg
same,METH t1/2λz,[1],1.1 h
"ch-mAb7F9: human-mouse chimeric anti-METH monoclonal antibody; mAb7F9 variable region joined to human IgG2κ constant domains (antibody, V domains shown) VH: EIQLQQSGPELGKPGASVKVSCRASGFSFADYYIYWVKQSHGKSLELIGYIDPFNGGDTYNQIFKGKATLTVDKSSSTAFMYLNSLTSEDSAVYYCAAFRNPSFDFWGQGTTLTVSS VL: QIVLIQSPPIMSASPGEKVTLTCSASSSVSSRYLYWYQQKPGSSPKLWIYGTSNLASGVPARFSGSGSGTSFSLTISSMEAEDAASYFCHQWSSFPFTFGSGTKLEIK",predicted t1/2λz in humans,[2],≤ 3 wk
same,ClT,[3]; [11],6.9 mL/day/kg
same,Vdss,[3]; [11],0.1084 L/kg
same,t1/2λz,[3]; [11],262 h
same,ClT,[3]; [12],6.1 mL/day/kg
same,Vdss,[3]; [12],0.1151 L/kg
same,t1/2λz,[3]; [12],314 h
same,ClT,[3]; [13],6.5 mL/day/kg
same,Vdss,[3]; [13],0.1083 L/kg
same,t1/2λz,[3]; [13],276 h
same,ClT,[3]; [14],7.6 mL/day/kg
same,Vdss,[3]; [14],0.1082 L/kg
same,t1/2λz,[3]; [14],235 h
same,t1/2λz (range over groups),"[3]; rats, current studies, 15 and 150 mg/kg",240 to 312 h
same,Kd,[4],6.9 nM
same,"health changes (eating behavior, body weight)",[5],no significant health changes
same,on-off rates of METH binding,[6],both reactions are fast
same,average activity (capacity for binding METH per quantity of mAb),"[7]; first GMP-compliant lot, converted from ITC stoichiometry",1.96 μg METH bound per mg mAb
same,Kd,"[7]; read-out: KD (ITC, average), ITC, 37 °C, PBS pH 6.5",49 nM
same,elimination half-life,"[8]; GLP rat toxicology study, samples for 56 d, results not shown",190 to 288 h
same,"no-observed-adverse-effect level, NOAEL","[8]; rat, single doses, GLP",400 mg/kg
same,tissue staining,[9],the staining was cytoplasmic
same,decrease of METH clearance compared with mAb7F9,[10]; 150 mg/kg mAb dose,approximately 50%
same,METH ClT,[10]; METH 1 mg/kg SC 24 h after mAb 15 mg/kg IV,13800 mL/day/kg
same,METH ClT,[10]; METH 1 mg/kg SC 24 h after mAb 150 mg/kg IV,926 mL/day/kg
same,decrease of METH Vdss compared with METH alone,[10]; ch-mAb7F9 15 mg/kg,~ 5 fold
same,increase in METH t1/2λz compared with METH alone,[10]; ch-mAb7F9 15 mg/kg,2.1 fold
same,decrease of METH ClT compared with METH alone,[10]; ch-mAb7F9 15 mg/kg (low dose),13 fold
same,decrease of METH Vdss compared with METH alone,[10]; ch-mAb7F9 150 mg/kg,~25 fold
same,increase in METH t1/2λz compared with METH alone,[10]; ch-mAb7F9 150 mg/kg,5.9 fold
same,decrease of METH ClT compared with METH alone,[10]; ch-mAb7F9 150 mg/kg (high dose),196 fold
